Published values gathered from unrelated publications.
Cell line: HepG2
Effect on: cell growth or viability

COc1ccc(-c2cc(-c3ccc(C)cc3)nc3[nH]c(=O)[nH]c(=O)c23)cc1OC
IC50 (MTT; 48 h): 34.7 µM

O=C(Nc1ccc(Oc2nnc(-c3ccc(Cl)cc3)c3ccccc23)cc1)c1ccccc1
viability (MTT; 10 µM; 24 h): 4.07%

CC(=NNC(=O)COc1ccc2c(C)c(Cc3ccccc3)c(=O)oc2c1C)c1ccc(Br)cc1
viability (MTT; 25 µg/mL): 44.2%

CC(=NNC(=O)c1ccccc1O)c1ccc(Nc2nnc(-c3ccc(Cl)cc3)c3ccccc23)cc1
viability (MTT; 1.25 µM; 24 h): 87.2%

CC(=O)Nc1ccc(/C(C)=N/N=c2\sc(C(C)=O)nn2-c2ccc(C)cc2)cc1
viability (MTT; 1.25 µM): 99.8%

Cc1nc2ccc(CN(C)c3ccc(C(=O)N[C@@H](CCC(=O)O)C(=O)O)s3)cc2c(=O)[nH]1
IC50 (MTT; 48 h): 1.34 µM

CC(=NNC(=S)Nc1ccccc1)c1ccc(Nc2nnc(-c3ccc(Cl)cc3)c3ccccc23)cc1
cell death (MTT; 1.25 µM): 50%

CN(C)c1cc(NC(=O)CCc2ccccc2)c(O)c2c1C[C@H]1C[C@H]3[C@H](N(C)C)C(O)=C(C(N)=O)C(=O)[C@@]3(O)C(O)=C1C2=O
IC50 (ATP luminescence; 72 h): 165 µg/mL

CC(=NNC(=O)c1ccncc1)c1ccc(Nc2nnc(-c3ccc(Cl)cc3)c3ccccc23)cc1
viability (MTT; 2.5 µM; 24 h): 3.92%

COc1ccc(-c2cc(-c3ccc(Cl)cc3)c3c(=O)n(C)c(=O)n(C)c3n2)cc1
IC50 (MTT; 48 h): 17.3 µM

CCOC(=O)c1nn(-c2cccc(Cl)c2)/c(=N/N=C(\C)c2ccc(NC(=O)c3ccccc3)cc2)s1
viability (MTT; 5 µM): 3%

O=C(Nc1ccc(Oc2nnc(-c3ccc(Cl)cc3)c3ccccc23)cc1)c1cccc([N+](=O)[O-])c1
viability (MTT; 5 µM; 24 h): 5.16%

CC(=O)c1nn(-c2ccc(C)cc2)/c(=N/N=C(\C)c2ccc(NC(=O)c3ccccc3)cc2)s1
viability (MTT; 5 µM): 6.81%

O=C(C=Cc1ccccc1)Nc1ccc(Oc2nnc(-c3ccc(Cl)cc3)c3ccccc23)cc1
cell death (MTT; 1.25 µM): 62.6%

COc1ccc(-c2cc(-c3ccc(Br)cc3)c3c(=O)[nH]c(=O)[nH]c3n2)cc1
IC50 (MTT; 48 h): 11.2 µM

C=CC(=O)NC1CCN(c2ncc3ncnc(Nc4ccc(Oc5ccc6c(c5)ncn6C)c(C)c4)c3n2)CC1
EC50: 0.335 µM

COc1ccc(-c2cc(-c3cccc(Br)c3)c3c(=O)[nH]c(=O)[nH]c3n2)cc1
IC50 (MTT; 48 h): 16.2 µM

CC(=O)c1nn(-c2ccccc2Cl)/c(=N/N=C(\C)c2ccc(NC(=O)c3ccccc3)cc2)s1
viability (MTT; 2.5 µM): 6.09%

O=C(Nc1ccccc1)Nc1ccc(Oc2nnc(-c3ccc(Cl)cc3)c3ccccc23)cc1
viability (MTT; 0.312 µM; 24 h): 7.03%

CCOC(=O)c1nn(-c2cccc(Cl)c2)/c(=N/N=C(\C)c2ccc(NC(=O)c3ccc(Cl)cc3)cc2)s1
viability (MTT; 78 nM): 73.1%

CN(C)c1cc(NC(=O)Cc2cscn2)c(O)c2c1C[C@H]1C[C@H]3[C@H](N(C)C)C(O)=C(C(N)=O)C(=O)[C@@]3(O)C(O)=C1C2=O
IC50 (ATP luminescence; 72 h): 75.8 µg/mL
